According to ChEMBL document CHEMBL3763019, “Discovery of benzenesulfonamide derivatives as potent PI3K/mTOR dual inhibitors with in vivo efficacies against hepatocellular carcinoma” (Bioorg Med Chem, 2016):

Key:
[1] = Antiproliferative activity against human RPMI8226 cells incubated for 48 hrs by sulforhodamine B assay; type: functional; conditions: RPMI-8226, 48 h
[2] = biological target: Phosphatidylinositol 4,5-bisphosphate 3-kinase catalytic subunit gamma isoform (Homo sapiens, UniProt P48736); assay: Inhibition of PI3K-gamma (unknown origin) at 10 nM after 40 mins by ADP-Glo luminescent kinase assay
Sequence of Phosphatidylinositol 4,5-bisphosphate 3-kinase catalytic subunit gamma isoform (P48736 whole entry, looked up, canonical isoform): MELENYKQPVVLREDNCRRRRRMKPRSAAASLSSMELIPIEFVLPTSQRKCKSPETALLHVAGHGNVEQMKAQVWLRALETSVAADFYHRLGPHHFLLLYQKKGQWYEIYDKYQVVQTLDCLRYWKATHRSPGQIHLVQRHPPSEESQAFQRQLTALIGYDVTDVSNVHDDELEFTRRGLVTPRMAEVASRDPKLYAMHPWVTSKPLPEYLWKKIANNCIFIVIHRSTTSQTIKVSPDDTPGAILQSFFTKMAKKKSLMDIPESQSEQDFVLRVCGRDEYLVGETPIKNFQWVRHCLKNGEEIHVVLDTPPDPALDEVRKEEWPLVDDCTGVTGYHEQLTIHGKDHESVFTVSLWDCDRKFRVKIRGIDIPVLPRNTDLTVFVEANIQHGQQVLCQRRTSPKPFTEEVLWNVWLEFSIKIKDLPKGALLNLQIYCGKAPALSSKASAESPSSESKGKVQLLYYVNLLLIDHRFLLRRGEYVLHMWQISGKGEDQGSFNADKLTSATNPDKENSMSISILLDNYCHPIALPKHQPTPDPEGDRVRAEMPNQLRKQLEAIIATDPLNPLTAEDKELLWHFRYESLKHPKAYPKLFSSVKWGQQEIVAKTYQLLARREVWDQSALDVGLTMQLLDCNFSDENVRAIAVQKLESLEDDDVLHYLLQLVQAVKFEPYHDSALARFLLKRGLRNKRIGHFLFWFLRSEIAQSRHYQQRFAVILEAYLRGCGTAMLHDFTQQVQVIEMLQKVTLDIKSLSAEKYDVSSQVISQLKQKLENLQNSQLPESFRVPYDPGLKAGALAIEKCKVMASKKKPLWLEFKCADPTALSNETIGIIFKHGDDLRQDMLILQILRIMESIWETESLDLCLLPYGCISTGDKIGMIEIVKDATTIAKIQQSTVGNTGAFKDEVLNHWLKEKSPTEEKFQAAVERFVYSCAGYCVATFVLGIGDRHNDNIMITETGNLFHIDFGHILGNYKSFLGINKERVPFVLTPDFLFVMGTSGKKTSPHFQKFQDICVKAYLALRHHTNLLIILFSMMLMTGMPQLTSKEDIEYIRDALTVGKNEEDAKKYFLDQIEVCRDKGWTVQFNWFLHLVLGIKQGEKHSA
Method in brief: (§1)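 Final enzyme was PI3Kβ 4.8 nM and PI3Kγ 7.6 nM. ADP-Glo reagent stopped the reaction (40 min), then detection reagent was added (60 min) and luminescence read. Percent inhibition was derived from RLU.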

[3] = Antiproliferative activity against human DU145 cells incubated for 48 hrs by sulforhodamine B assay; type: functional; conditions: DU-145, 48 h
Method in brief: (§2)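 Run externally by the US National Cancer Institute as part of its 60 human cancer cell line cytotoxicity screen (NCI-60).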

MDA-MB-231 = assay: Cytotoxicity against human MDA-MB-231 cells after 72 hrs by MTT assay; type: functional, cell-based; conditions: MDA-MB-231, 72 h
Method in brief: (§3)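 Log-phase cells at 40,000–50,000 cells/mL in DMEM with 10% FBS and antibiotics were seeded and cultured overnight at 37 °C, 5% CO₂. Compounds were diluted in DMSO/PBS from 10^-4 to 10^-9 M and applied for 72 h. MTT (5 mg/mL stock) was then added for 4 h and absorbance read at 570 nm. IC50 came from nonlinear regression on triplicate wells, averaged.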

A549 = assay: Antiproliferative activity against human A549 cells incubated for 48 hrs by sulforhodamine B assay; type: functional; conditions: A549, 48 h; method in brief: as §2
[4] = Antiproliferative activity against human HL-60(TB) cells incubated for 48 hrs by sulforhodamine B assay; type: functional; conditions: HL-60, 48 h
[5] = Antiproliferative activity against human SNB19 cells incubated for 48 hrs by sulforhodamine B assay; type: functional; conditions: SNB-19, 48 h; method in brief: as §2
[6] = Antiproliferative activity against human RXF393 cells incubated for 48 hrs by sulforhodamine B assay; type: functional; conditions: RXF 393, 48 h; method in brief: as §2
[7] = Antiproliferative activity against human HCT15 cells incubated for 48 hrs by sulforhodamine B assay; type: functional; conditions: HCT-15, 48 h; method in brief: as §2
[8] = Cytotoxicity against human HCT116 cells after 72 hrs by MTT assay; type: functional, cell-based; conditions: HCT-116, 72 h; method in brief: as §3
[9] = biological target: Phosphatidylinositol 4,5-bisphosphate 3-kinase catalytic subunit beta isoform (Homo sapiens, UniProt P42338); assay: Inhibition of PI3K-beta (unknown origin) at 10 nM after 40 mins by ADP-Glo luminescent kinase assay; method in brief: as §1
Sequence of Phosphatidylinositol 4,5-bisphosphate 3-kinase catalytic subunit beta isoform (P42338 whole entry, looked up, canonical isoform): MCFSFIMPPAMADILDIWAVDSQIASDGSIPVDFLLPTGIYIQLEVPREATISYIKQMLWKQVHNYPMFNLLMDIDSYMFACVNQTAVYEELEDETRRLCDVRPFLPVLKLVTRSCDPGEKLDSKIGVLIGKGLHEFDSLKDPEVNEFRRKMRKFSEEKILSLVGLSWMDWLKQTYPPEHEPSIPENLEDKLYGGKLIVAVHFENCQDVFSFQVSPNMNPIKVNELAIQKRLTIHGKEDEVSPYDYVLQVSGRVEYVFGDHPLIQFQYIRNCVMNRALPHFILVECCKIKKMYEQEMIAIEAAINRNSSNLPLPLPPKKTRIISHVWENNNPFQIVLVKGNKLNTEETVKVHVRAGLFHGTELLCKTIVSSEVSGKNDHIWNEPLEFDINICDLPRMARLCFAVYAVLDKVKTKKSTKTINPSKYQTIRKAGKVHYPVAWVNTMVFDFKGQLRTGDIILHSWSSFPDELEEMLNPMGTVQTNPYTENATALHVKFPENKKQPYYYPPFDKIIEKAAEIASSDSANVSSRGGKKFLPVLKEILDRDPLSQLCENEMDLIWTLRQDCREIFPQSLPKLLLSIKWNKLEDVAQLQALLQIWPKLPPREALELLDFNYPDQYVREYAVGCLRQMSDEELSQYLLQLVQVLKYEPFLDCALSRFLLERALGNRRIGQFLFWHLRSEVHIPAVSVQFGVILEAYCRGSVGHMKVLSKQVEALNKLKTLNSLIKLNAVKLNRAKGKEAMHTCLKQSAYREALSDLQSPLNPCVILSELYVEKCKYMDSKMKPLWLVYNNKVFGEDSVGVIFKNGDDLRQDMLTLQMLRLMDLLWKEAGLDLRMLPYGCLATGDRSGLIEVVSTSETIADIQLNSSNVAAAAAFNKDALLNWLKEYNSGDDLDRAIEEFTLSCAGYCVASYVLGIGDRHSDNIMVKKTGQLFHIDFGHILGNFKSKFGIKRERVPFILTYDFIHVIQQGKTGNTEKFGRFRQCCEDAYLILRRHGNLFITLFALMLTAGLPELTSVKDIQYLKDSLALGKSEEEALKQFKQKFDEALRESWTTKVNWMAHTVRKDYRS

[10] = Antiproliferative activity against human SF539 cells incubated for 48 hrs by sulforhodamine B assay; type: functional; conditions: SF-539, 48 h; method in brief: as §2
T47D = assay: Antiproliferative activity against human T47D cells incubated for 48 hrs by sulforhodamine B assay; type: functional; method in brief: as §2
[11] = biological target: Phosphatidylinositol 4,5-bisphosphate 3-kinase catalytic subunit alpha isoform (Homo sapiens, UniProt P42336); assay: Inhibition of PI3K-alpha (unknown origin) using PIP2 as substrate incubated for 1 hr by Kinase-Glo luminescent kinase assay
Sequence of Phosphatidylinositol 4,5-bisphosphate 3-kinase catalytic subunit alpha isoform (P42336 whole entry, canonical isoform): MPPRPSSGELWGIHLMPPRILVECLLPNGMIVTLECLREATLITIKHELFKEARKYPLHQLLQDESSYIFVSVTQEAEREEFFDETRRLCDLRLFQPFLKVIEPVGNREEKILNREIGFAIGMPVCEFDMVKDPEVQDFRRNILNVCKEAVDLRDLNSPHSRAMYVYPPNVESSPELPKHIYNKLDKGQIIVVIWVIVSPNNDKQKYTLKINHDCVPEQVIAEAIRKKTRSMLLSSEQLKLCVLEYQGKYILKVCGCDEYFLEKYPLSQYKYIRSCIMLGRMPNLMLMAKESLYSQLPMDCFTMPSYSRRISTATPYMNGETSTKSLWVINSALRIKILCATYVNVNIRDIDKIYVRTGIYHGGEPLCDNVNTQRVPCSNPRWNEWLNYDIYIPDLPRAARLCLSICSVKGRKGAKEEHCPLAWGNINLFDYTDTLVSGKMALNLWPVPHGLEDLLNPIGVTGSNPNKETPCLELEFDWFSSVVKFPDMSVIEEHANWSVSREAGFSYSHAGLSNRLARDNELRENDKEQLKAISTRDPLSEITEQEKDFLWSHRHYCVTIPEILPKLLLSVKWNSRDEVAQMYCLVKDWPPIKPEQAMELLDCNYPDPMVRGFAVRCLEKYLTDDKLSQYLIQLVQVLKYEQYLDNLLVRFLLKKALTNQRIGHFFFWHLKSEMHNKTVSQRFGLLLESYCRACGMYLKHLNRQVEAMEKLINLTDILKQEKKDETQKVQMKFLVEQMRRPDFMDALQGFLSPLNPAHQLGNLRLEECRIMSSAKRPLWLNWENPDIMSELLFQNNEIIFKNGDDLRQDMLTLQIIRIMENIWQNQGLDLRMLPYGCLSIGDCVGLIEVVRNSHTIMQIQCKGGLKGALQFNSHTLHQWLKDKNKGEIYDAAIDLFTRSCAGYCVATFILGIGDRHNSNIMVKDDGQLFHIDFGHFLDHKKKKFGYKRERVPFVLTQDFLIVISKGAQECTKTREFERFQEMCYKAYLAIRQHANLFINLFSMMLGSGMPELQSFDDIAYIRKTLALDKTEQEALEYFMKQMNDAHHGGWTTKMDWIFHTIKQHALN

Malme-3M = assay: Antiproliferative activity against human MALME-3M cells incubated for 48 hrs by sulforhodamine B assay; type: functional; method in brief: as §2
NCI-H460 = assay: Antiproliferative activity against human NCI-H460 cells incubated for 48 hrs by sulforhodamine B assay; type: functional; conditions: NCI-H460, 48 h; method in brief: as §2
[12] = Antitumor activity against human Bel7404 cells xenografted in BALB/c nude mouse assessed as reduction in tumor volume at 30 mg/kg, po qd for 14 consecutive days relative to control; type: functional, BEL-7404; parameters: scale not given: the % may be the effect or the level left
Method in brief: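 Male BALB/c nude mice carried implanted BEL-7404 tumours and were randomized once tumours reached 100–300 mm³ (about 12 days); there were 6 per treated group and 8 controls. Drug in 5% polysorbate 80/water was given orally once daily for 14 days from day 13. Tumour volume (1/2·a·b·b) and body weight were tracked, with sacrifice on day 29. The read-out was relative tumour volume versus vehicle, reported as mean SE.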

[13] = biological target: Phosphatidylinositol 4,5-bisphosphate 3-kinase catalytic subunit delta isoform (Homo sapiens, UniProt O00329); assay: Inhibition of PI3K-delta (unknown origin) using PIP2 as substrate incubated for 1 hr by Kinase-Glo luminescent kinase assay
Sequence of Phosphatidylinositol 4,5-bisphosphate 3-kinase catalytic subunit delta isoform (O00329 whole entry, canonical isoform): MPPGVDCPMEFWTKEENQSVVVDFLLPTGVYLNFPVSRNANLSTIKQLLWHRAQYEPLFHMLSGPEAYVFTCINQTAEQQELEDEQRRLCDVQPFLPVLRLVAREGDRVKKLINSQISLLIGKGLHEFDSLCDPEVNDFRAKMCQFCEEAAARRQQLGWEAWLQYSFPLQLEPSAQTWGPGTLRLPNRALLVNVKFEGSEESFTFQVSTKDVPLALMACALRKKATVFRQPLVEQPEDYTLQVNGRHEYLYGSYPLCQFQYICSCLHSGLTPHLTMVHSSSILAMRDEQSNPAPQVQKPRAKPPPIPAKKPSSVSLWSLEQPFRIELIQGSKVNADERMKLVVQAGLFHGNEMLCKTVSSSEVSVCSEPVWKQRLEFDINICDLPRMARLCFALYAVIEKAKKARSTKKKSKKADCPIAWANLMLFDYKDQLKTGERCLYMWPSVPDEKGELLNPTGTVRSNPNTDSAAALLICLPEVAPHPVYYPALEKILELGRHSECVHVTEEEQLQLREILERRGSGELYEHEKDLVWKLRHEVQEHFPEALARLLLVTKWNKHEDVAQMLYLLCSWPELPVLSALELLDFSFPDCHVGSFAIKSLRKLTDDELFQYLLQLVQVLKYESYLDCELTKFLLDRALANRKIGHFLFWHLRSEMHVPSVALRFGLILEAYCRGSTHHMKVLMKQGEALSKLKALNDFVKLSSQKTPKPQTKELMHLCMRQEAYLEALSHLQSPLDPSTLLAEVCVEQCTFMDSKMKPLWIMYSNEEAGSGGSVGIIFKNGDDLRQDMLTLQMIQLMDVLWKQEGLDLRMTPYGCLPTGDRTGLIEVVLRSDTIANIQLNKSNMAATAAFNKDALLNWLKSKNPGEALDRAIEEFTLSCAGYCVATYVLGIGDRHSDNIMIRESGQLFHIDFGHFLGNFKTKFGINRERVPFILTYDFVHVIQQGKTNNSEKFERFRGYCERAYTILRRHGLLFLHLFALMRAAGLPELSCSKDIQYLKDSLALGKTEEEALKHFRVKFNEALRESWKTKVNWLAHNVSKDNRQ

[14] = Antiproliferative activity against human Hs 578T cells incubated for 48 hrs by sulforhodamine B assay; type: functional
Mus musculus = assay: Toxicity in BALB/C nude mouse xenografted with human Bel7404 cells assessed as reduction in body weight at 30 mg/kg, po qd for 14 consecutive days; type: organism-based; conditions: in vivo
Method in brief: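 Male BALB/C nude mice were implanted with BEL-7404 cells. When tumors reached 100–300 mm³ (after 12 days), mice were randomized to 6 per treatment group and 8 controls. The drug, suspended in 5% polysorbate 80 in water, was given orally once daily for 14 days from day 13. Body weight and mortality were tracked during dosing, and mice were sacrificed on day 29.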

[15] = Antiproliferative activity against human HOP62 cells incubated for 48 hrs by sulforhodamine B assay; type: functional; conditions: HOP-62, 48 h; method in brief: as §2
SK-MEL-2 = assay: Antiproliferative activity against human SK-MEL-2 cells incubated for 48 hrs by sulforhodamine B assay; type: functional; conditions: SK-MEL-2, 48 h; method in brief: as §2
[16] = Antiproliferative activity against human SKOV3 cells incubated for 48 hrs by sulforhodamine B assay; type: functional; conditions: SK-OV-3, 48 h; method in brief: as §2
[17] = Antiproliferative activity against human BT549 cells incubated for 48 hrs by sulforhodamine B assay; type: functional; conditions: BT-549, 48 h; method in brief: as §2
[18] = Antiproliferative activity against human TK10 cells incubated for 48 hrs by sulforhodamine B assay; type: functional; conditions: TK-10, 48 h
[19] = Antiproliferative activity against human SW620 cells incubated for 48 hrs by sulforhodamine B assay; type: functional; conditions: SW-620, 48 h; method in brief: as §2
SK-MEL-28 = assay: Antiproliferative activity against human SK-MEL-28 cells incubated for 48 hrs by sulforhodamine B assay; type: functional; conditions: SK-MEL-28, 48 h; method in brief: as §2
[20] = read-out: pLC50 (the source's name) (converted)

**Q.** With `COc1ncc(-c2ccc3nccc(C#CCN4CCN(S(C)(=O)=O)CC4)c3c2)cc1NS(=O)(=O)c1ccc(F)cc1F` as the compound, how does the GI50 [1] read?
**A.** The GI50 was 0.263 µM.

**Q.** What about the TGI ([1]; read-out: pTGI (converted)) of the same compound?
**A.** Its TGI is 1.45 µM.

**Q.** And the inhibition [2]?
**A.** Its inhibition is 95%.

**Q.** And the GI50 [3]?
**A.** The GI50 was 0.1 µM.

**Q.** What about the CC50 [3, 20] of the same compound?
**A.** Its CC50 is 41.7 µM.

**Q.** And the TGI ([3]; read-out: pTGI (converted))?
**A.** Its TGI is 12.9 µM.

**Q.** And the IC50 (MDA-MB-231)?
**A.** Its IC50 is 1.44 µM.

**Q.** What about the GI50 (A549) of the same compound?
**A.** The GI50 was 0.0724 µM.

**Q.** What about the CC50 (A549; [20]) of the same compound?
**A.** The CC50 was 44.7 µM.

**Q.** What about the TGI (A549; read-out: pTGI (converted)) of the same compound?
**A.** Its TGI is 5.5 µM.

**Q.** What about the GI50 [4] of the same compound?
**A.** Its GI50 is 0.0195 µM.

**Q.** What about the CC50 [4, 20] of the same compound?
**A.** The CC50 was over 100 µM.

**Q.** What about the TGI ([4]; read-out: pTGI (converted)) of the same compound?
**A.** Its TGI is 1.45 µM.

**Q.** What about the GI50 [5] of the same compound?
**A.** Its GI50 is 0.355 µM.

**Q.** And the CC50 [5, 20]?
**A.** The CC50 was 15.1 µM.

**Q.** And the TGI ([5]; read-out: pTGI (converted))?
**A.** The TGI was 2.51 µM.

**Q.** And the GI50 [6]?
**A.** The GI50 was 0.0513 µM.

**Q.** And the CC50 [6, 20]?
**A.** Its CC50 is 11.7 µM.

**Q.** What about the TGI ([6]; read-out: pTGI (converted)) of the same compound?
**A.** The TGI was 0.427 µM.

**Q.** And the GI50 [7]?
**A.** The GI50 was 0.055 µM.

**Q.** What about the CC50 [7, 20] of the same compound?
**A.** The CC50 was 6.61 µM.

**Q.** And the TGI ([7]; read-out: pTGI (converted))?
**A.** Its TGI is 1.35 µM.

**Q.** And the IC50 [8]?
**A.** Its IC50 is 0.93 µM.

**Q.** And the inhibition [9]?
**A.** Its inhibition is 69%.

**Q.** What about the GI50 [10] of the same compound?
**A.** Its GI50 is 0.055 µM.

**Q.** And the CC50 [10, 20]?
**A.** Its CC50 is 2.69 µM.

**Q.** And the TGI ([10]; read-out: pTGI (converted))?
**A.** The TGI was 0.363 µM.

**Q.** What about the GI50 (T47D) of the same compound?
**A.** The GI50 was under 0.01 µM.

**Q.** What about the CC50 (T47D; [20]) of the same compound?
**A.** Its CC50 is over 100 µM.

**Q.** And the TGI (T47D; read-out: pTGI (converted))?
**A.** The TGI was 0.0135 µM.

**Q.** What about the IC50 [11] of the same compound?
**A.** The IC50 was 0.002 µM.

**Q.** What about the GI50 (Malme-3M) of the same compound?
**A.** Its GI50 is 0.0199 µM.

**Q.** And the CC50 (Malme-3M; [20])?
**A.** The CC50 was 33.9 µM.

**Q.** And the TGI (Malme-3M; read-out: pTGI (converted))?
**A.** Its TGI is 0.324 µM.

**Q.** And the GI50 (NCI-H460)?
**A.** The GI50 was 0.0513 µM.

**Q.** What about the CC50 (NCI-H460; [20]) of the same compound?
**A.** Its CC50 is 30.9 µM.

**Q.** And the TGI (NCI-H460; read-out: pTGI (converted))?
**A.** The TGI was 2.14 µM.

**Q.** And the Activity [12]?
**A.** Its Activity is 52%.

**Q.** And the IC50 [13]?
**A.** The IC50 was 0.014 µM.

**Q.** And the GI50 [14]?
**A.** The GI50 was 0.0186 µM.

**Q.** What about the CC50 [14, 20] of the same compound?
**A.** Its CC50 is over 100 µM.

**Q.** What about the Activity (Mus musculus) of the same compound?
**A.** The Activity was “Non-toxic”.

**Q.** And the GI50 [15]?
**A.** Its GI50 is under 0.01 µM.

**Q.** What about the CC50 [15, 20] of the same compound?
**A.** Its CC50 is 63.1 µM.

**Q.** And the TGI ([15]; read-out: pTGI (converted))?
**A.** The TGI was 2.82 µM.

**Q.** And the GI50 (SK-MEL-2)?
**A.** The GI50 was 0.11 µM.

**Q.** And the CC50 (SK-MEL-2; [20])?
**A.** Its CC50 is 26.3 µM.

**Q.** And the TGI (SK-MEL-2; read-out: pTGI (converted))?
**A.** Its TGI is 0.871 µM.

**Q.** What about the GI50 [16] of the same compound?
**A.** The GI50 was 0.0174 µM.

**Q.** What about the CC50 [16, 20] of the same compound?
**A.** Its CC50 is 33.9 µM.

**Q.** What about the TGI ([16]; read-out: pTGI (converted)) of the same compound?
**A.** Its TGI is 0.229 µM.

**Q.** What about the GI50 [17] of the same compound?
**A.** Its GI50 is 0.0417 µM.

**Q.** And the CC50 [17, 20]?
**A.** Its CC50 is 4.57 µM.

**Q.** And the TGI ([17]; read-out: pTGI (converted))?
**A.** The TGI was 0.813 µM.

**Q.** What about the GI50 [18] of the same compound?
**A.** The GI50 was 0.0118 µM.

**Q.** What about the CC50 [18, 20] of the same compound?
**A.** Its CC50 is 38.9 µM.

**Q.** And the GI50 [19]?
**A.** Its GI50 is 0.229 µM.

**Q.** What about the CC50 [19, 20] of the same compound?
**A.** Its CC50 is 6.92 µM.

**Q.** And the TGI ([19]; read-out: pTGI (converted))?
**A.** Its TGI is 1.95 µM.

**Q.** What about the GI50 (SK-MEL-28) of the same compound?
**A.** Its GI50 is 0.0347 µM.

**Q.** And the CC50 (SK-MEL-28; [20])?
**A.** The CC50 was 5.25 µM.

**Q.** What about the TGI (SK-MEL-28; read-out: pTGI (converted)) of the same compound?
**A.** The TGI was 1.05 µM.
